Bioassay records (PubChem)
A selection: hits, their analogues and other compounds. The true share with any hit is near 2.6%.
Rin1-Abl PPI inh = human Rin1-Abl interaction inhibition; P00519+Q13671; TR-FRET Rin1/Abl binding, biochemical; inhibition, % at 7.35 µM; hit rate 0.4% among 360,000; in the data active means inhibition above about 5%, passing the limit was not always enough
Myeloid diff MLP = myeloid differentiation induction; ER-HoxA9 myeloid progenitors, lysozyme-GFP differentiation, flow cytometry; calls only at 10 µM; hit rate 1% among 360,000; AID 624256;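 active means normalized GFP-positive differentiation at or above the plate's own cutoff, the solvent-only control mean plus 3 SD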;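 further: cells exposed to compound for four days before flow analysis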
Rce1 inh = inhibitors of yeast Ras-converting enzyme; Q03530; yeast membranes, quenched prenylated peptide cleavage fluorescence; calls only; hit rate 0.27% among 290,000;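 active means fall in fluorescence gain of 50% or more versus controls, with final raw signal at or below 3038400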;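 further: plate controls were neutral control wells for no effect and wells lacking membranes for full effect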
T cell modulator = T cell immune modulation candidate. response (vesicle binding), % at 7 µM. 2C CD8+ T cell-vesicle binding, flow cytometry; stronger effect = lower value. AID 2052. hit rate 0.068% among 330,000;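 active means response, share of CD8 T cells binding vesicles, and their 90th percentile fluorescence all below set limits, cut at about 80% in these data, passing the limit was not always enough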;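 further: values below 100% mean blocked vesicle binding to the CD8+ T cells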
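Assay system: 2C TCR transgenic mouse naive CD8+ T cells, MACS-purified | Read-out: CD8+ gate FL2 mean fluorescence as % of same-row positive control | Signal: High-throughput flow cytometry with anti-B7-1 and anti-CD8 staining | Timing: Binding step 1.5 h, 37 °C, antibody labelling 20 min, ice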
GRK2 aptamer HTS = inhibitors of human GRK2 displacing RNA aptamer; bead flow cytometry, FAM-aptamer displacement from GRK2; inhibition of aptamer binding, % at 10 µM; hit rate 0.59% among 330,000; AID 488847;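 active means inhibition of aptamer binding above 40%, roughly 3 SD of noise, on plates passing a quality check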;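 further: median bead fluorescence of bound FAM aptamer so fluorescent compounds give negative values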
Target sequence (P25098 whole entry, looked up): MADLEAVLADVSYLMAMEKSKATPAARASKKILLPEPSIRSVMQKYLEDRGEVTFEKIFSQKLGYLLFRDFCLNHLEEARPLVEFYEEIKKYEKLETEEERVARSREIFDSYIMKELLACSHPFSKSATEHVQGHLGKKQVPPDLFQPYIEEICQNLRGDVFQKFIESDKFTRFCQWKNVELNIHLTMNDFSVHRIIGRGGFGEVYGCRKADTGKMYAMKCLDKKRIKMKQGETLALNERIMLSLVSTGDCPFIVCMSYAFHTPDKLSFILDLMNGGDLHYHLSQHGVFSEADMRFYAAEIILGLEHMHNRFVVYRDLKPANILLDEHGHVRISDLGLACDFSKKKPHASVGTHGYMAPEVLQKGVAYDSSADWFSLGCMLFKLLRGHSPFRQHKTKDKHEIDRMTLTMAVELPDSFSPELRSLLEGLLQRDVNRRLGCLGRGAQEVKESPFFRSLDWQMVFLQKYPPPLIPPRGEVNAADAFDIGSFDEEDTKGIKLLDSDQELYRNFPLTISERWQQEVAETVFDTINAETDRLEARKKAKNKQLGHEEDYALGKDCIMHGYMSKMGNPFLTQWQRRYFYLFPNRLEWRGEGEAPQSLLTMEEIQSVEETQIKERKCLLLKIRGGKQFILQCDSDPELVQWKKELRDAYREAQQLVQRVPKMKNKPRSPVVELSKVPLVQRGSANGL
SKN-1 block = C. elegans SKN-1 inhibition | AID 624304 | C. elegans VP596 Pgst-4::GFP/RFP ratio, acrylamide-induced, 24 h | inhibition, % at 21.8 µM | hit rate 0.49% among 360,000;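 active means interference check ratio from 0.5 to 1.5 plus GFP to RFP signal ratio inhibition reaching or exceeding a fixed threshold, cut at about 30% in these data, passing the limit was not always enough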
Myeloid diff = promotes myeloid progenitor differentiation; shares compounds with Myeloid diff MLP; ER-HoxA9 myeloid progenitors, GFP/Mac1 double-positive flow; calls only; hit rate 2% among 2,300; AID 651706;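 active means share of green or green-and-red cells above 9 and 9% in run 1 or 4 and 3% in run 2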
GFP autofluor = compound fluorescence in myeloid differentiation counter-screen | shares compounds with Myeloid diff MLP | ER-HoxA9 myeloid progenitors, no estrogen, GFP autofluorescence flow cytometry; vehicle wells 0%, positive control 100% | fluorescence response, % (concentration not given with the values) | hit rate 7.4% among 2,300 | AID 651707;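 active means over 5% cells positive for green fluorescent reporter, or over 2% positive for both it and APC stain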;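 further: range taken on the double positive population between DMSO and positive control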
* marks the source's active call; other numbers are inactive results.

Results for CC(C)(C)c1nc(CN2CCCCC2)cc(CN2CCCCC2)c1O ?
Rin1-Abl PPI inh: -3.4; Myeloid diff MLP: active; T cell modulator: 149.9; GRK2 aptamer HTS: 0.0; SKN-1 block: 10.8; Myeloid diff: inactive; GFP autofluor: 0.0

How did CN(C)c1ccc(C(=S)Nc2ccccc2)cc1 do in these assays?
Rin1-Abl PPI inh: -3.4; Myeloid diff MLP: inactive; Rce1 inh: inactive; T cell modulator: 311.2; GRK2 aptamer HTS: 0.0; SKN-1 block: 5.0

Results for COc1ccccc1OCC(=O)Nc1sc2c(c1C(N)=O)CCC2 ?
Rin1-Abl PPI inh: -3.5; Myeloid diff MLP: inactive; T cell modulator: 196.8; GRK2 aptamer HTS: 5.0; SKN-1 block: 8.5

What do the screens show for `C/C=C(/C)C(=O)Nc1cccc(C2=NOC3(C2)C[C@H](C(N)=O)N(C(=O)Cc2ccc([N+](=O)[O-])cc2)C3)c1` (some centres undefined)?
Rin1-Abl PPI inh: -0.9; Myeloid diff MLP: inactive; Rce1 inh: inactive; T cell modulator: 681.3; GRK2 aptamer HTS: 0.0; SKN-1 block: 14.1

Results for c1ccc(Nc2ccccn2)cc1 ?
Rin1-Abl PPI inh: 1.8; Myeloid diff MLP: inactive; Rce1 inh: inactive; T cell modulator: 303.9; GRK2 aptamer HTS: 2.0; SKN-1 block: 9.8

How did CCOC(=O)[C@@H]1[C@H]2COc3ccccc3[C@@H]2N2C(=O)N(c3ccc(C)cc3)C(=O)[C@]12C do in these assays?
Rin1-Abl PPI inh: 2.9; Myeloid diff MLP: inactive; Rce1 inh: inactive; T cell modulator: 752.8; GRK2 aptamer HTS: 1.0; SKN-1 block: -10.3

How did Cc1cc2cc(C(c3nnnn3CC3CCCO3)N3CCCc4ccccc43)c(=O)[nH]c2cc1C (centres undefined) do in these assays?
Rin1-Abl PPI inh: -2.1; Myeloid diff MLP: inactive; Rce1 inh: inactive; SKN-1 block: 5.8; Myeloid diff: inactive; GFP autofluor: 0.0

How did COc1cccc(CC2(CO)CCCN(Cc3cn[nH]c3C3CCCCC3)C2)c1 (centres undefined) do in these assays?
Rin1-Abl PPI inh: 3.5; Myeloid diff MLP: inactive; Rce1 inh: inactive; T cell modulator: 536.2; GRK2 aptamer HTS: 0.0; SKN-1 block: -0.9

How did CCC(C)Oc1cc(-c2ccnc(Nc3cccc(Cl)c3)n2)ccn1 (centres undefined) do in these assays?
Rin1-Abl PPI inh: 2.5; Myeloid diff MLP: inactive; Rce1 inh: inactive; T cell modulator: 705.6; GRK2 aptamer HTS: 0.0; SKN-1 block: 16.8

How did N#Cc1c(N)nc(SC2CCCCC2=O)c(C#N)c1-c1ccco1 (centres undefined) do in these assays?
Rin1-Abl PPI inh: -7.7; Myeloid diff MLP: inactive; Rce1 inh: inactive; T cell modulator: 607.3; GRK2 aptamer HTS: 2.0; SKN-1 block: -10.4; Myeloid diff: inactive; GFP autofluor: 0.8

What do the screens show for `O=c1[nH]c2cc3c(cc2cc1CN(CCc1ccccc1)C(=S)NCCCN1CCOCC1)OCCO3`?
Rin1-Abl PPI inh: 3.1; Myeloid diff MLP: inactive; SKN-1 block: -12.1

Results for CCCNc1c(NC(=O)COc2ccc(Cl)cc2)c(=O)oc2ccccc12 ?
Rin1-Abl PPI inh: 1.6; Myeloid diff MLP: inactive; Rce1 inh: inactive; T cell modulator: 242.0; GRK2 aptamer HTS: 0.0; SKN-1 block: 18.6

How did CCCn1c(NC(=O)CCS(=O)(=O)c2ccc(C)cc2)nc2ccccc21 do in these assays?
Rin1-Abl PPI inh: -0.7; Myeloid diff MLP: active; Rce1 inh: inactive; T cell modulator: 220.1; GRK2 aptamer HTS: 0.0; SKN-1 block: 4.9; Myeloid diff: inactive; GFP autofluor: 27.4*

What do the screens show for `COc1cccc(OC(C)c2ccnc3nc(/N=C/N(C)C)nn23)c1` (centres undefined)?
Rin1-Abl PPI inh: 7.0; Myeloid diff MLP: inactive; Rce1 inh: inactive; T cell modulator: 175.7; GRK2 aptamer HTS: 3.0; SKN-1 block: -4.6; Myeloid diff: inactive; GFP autofluor: 1.0

What do the screens show for `NC(=O)c1ccc(N=Nc2c(O)c3ccccc3[nH]c2=O)cc1`?
Rce1 inh: inactive; T cell modulator: 141.3; GRK2 aptamer HTS: 3.0
